Measured values: ChEMBL document CHEMBL1153726, “Synthesis and anticancer activity of sclerophytin-inspired hydroisobenzofurans” (Bioorg Med Chem Lett, 2009)

Key:
Assay type in all cases: functional
NCI-H226 = assay: Growth inhibition of human NCI-H226 cells at 1 nM after 96 hrs by MTT assay; parameters: scale not given: the % may be the effect or the level left
MDA-MB-231 = assay: Growth inhibition of human MDA-MB-231 cells after 96 hrs by MTT assay; settings: MDA-MB-231, 96 h
Method in brief: (§1)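 Run in the NCI 60 human tumour cell line panel as a five-dose assay. GI50 and LC50 were reported for each cell line.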

OVCAR-5 = assay: Growth inhibition of human OVCAR5 cells at 10 nM after 96 hrs by MTT assay; parameters: scale not given: the % may be the effect or the level left
NCI-H23 = assay: Growth inhibition of human NCI-H23 cells after 96 hrs by MTT assay; settings: NCI-H23, 96 h; method in brief: as §1
[1] = Growth inhibition of human Hs 578T cells at 100 nM after 96 hrs by MTT assay; parameters: scale not given: the % may be the effect or the level left
HL-60(TB) [2] = assay: Growth inhibition of human HL-60(TB) cells at 10 nM after 96 hrs by MTT assay; parameters: scale not given: the % may be the effect or the level left
K562 [3] = assay: Growth inhibition of human K562 cells at 10 uM after 96 hrs by MTT assay; parameters: scale not given: the % may be the effect or the level left
HT-29 = assay: Growth inhibition of human HT-29 cells after 96 hrs by MTT assay; settings: HT-29, 96 h; method in brief: as §1
[4] = Growth inhibition of human RPMI8266 cells at 1 nM after 96 hrs by MTT assay; parameters: scale not given: the % may be the effect or the level left
NCI-H460 [5] = assay: Growth inhibition of human NCI-H460 cells after 96 hrs by MTT assay; settings: NCI-H460, 96 h; method in brief: as §1
[6] = Growth inhibition of human Hs 578T cells at 1 nM after 96 hrs by MTT assay; parameters: scale not given: the % may be the effect or the level left
SW-620 = assay: Growth inhibition of human SW620 cells at 1 uM after 96 hrs by MTT assay; parameters: scale not given: the % may be the effect or the level left
M14 = assay: Growth inhibition of human M14 cells at 10 uM after 96 hrs by MTT assay; parameters: scale not given: the % may be the effect or the level left
K562 [7] = assay: Growth inhibition of human K562 cells after 96 hrs by MTT assay; settings: K562, 96 h; method in brief: as §1
IGROV-1 [8] = assay: Growth inhibition of human IGROV1 cells at 10 nM after 96 hrs by MTT assay; parameters: scale not given: the % may be the effect or the level left
HL-60(TB) [9] = assay: Growth inhibition of human HL-60(TB) cells at 10 uM after 96 hrs by MTT assay; parameters: scale not given: the % may be the effect or the level left
A498 [10] = assay: Growth inhibition of human A498 cells after 96 hrs by MTT assay; settings: A498, 96 h
SF-295 [11] = assay: Growth inhibition of human SF295 cells after 96 hrs by MTT assay; settings: SF-295, 96 h
Method in brief: (§2)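 Tested in the NCI 60-cell-line panel in five-dose format; GI50 and LC50 values reported for each cell line.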

COLO 205 = assay: Growth inhibition of human COLO205 cells at 1 nM after 96 hrs by MTT assay; parameters: scale not given: the % may be the effect or the level left
EKVX [12] = assay: Growth inhibition of human EKVX cells at 1 nM after 96 hrs by MTT assay; parameters: scale not given: the % may be the effect or the level left
HL-60(TB) [13] = assay: Growth inhibition of human HL-60(TB) cells at 1 nM after 96 hrs by MTT assay; parameters: scale not given: the % may be the effect or the level left
786-0 = assay: Growth inhibition of human 786-0 cells at 1 uM after 96 hrs by MTT assay; parameters: scale not given: the % may be the effect or the level left
BT-549 = assay: Growth inhibition of human BT549 cells at 10 nM after 96 hrs by MTT assay; parameters: scale not given: the % may be the effect or the level left
NCI-H460 [14] = assay: Growth inhibition of human NCI-H460 cells at 10 uM after 96 hrs by MTT assay; parameters: scale not given: the % may be the effect or the level left
KM12 = assay: Growth inhibition of human KM12 cells at 10 nM after 96 hrs by MTT assay; parameters: scale not given: the % may be the effect or the level left
LOX IMVI = assay: Growth inhibition of human LOXIMVI cells at 1 nM after 96 hrs by MTT assay; parameters: scale not given: the % may be the effect or the level left
T47D = assay: Growth inhibition of human T47D cells at 1 nM after 96 hrs by MTT assay; parameters: scale not given: the % may be the effect or the level left
SNB-19 = assay: Growth inhibition of human SNB19 cells at 1 uM after 96 hrs by MTT assay; parameters: scale not given: the % may be the effect or the level left
Malme-3M = assay: Growth inhibition of human MALME-3M cells at 10 nM after 96 hrs by MTT assay; parameters: scale not given: the % may be the effect or the level left
EKVX [15] = assay: Growth inhibition of human EKVX cells at 10 nM after 96 hrs by MTT assay; parameters: scale not given: the % may be the effect or the level left
NCI-H460 [16] = assay: Growth inhibition of human NCI-H460 cells at 1 nM after 96 hrs by MTT assay; parameters: scale not given: the % may be the effect or the level left
UACC-257 = assay: Growth inhibition of human UACC257 cells after 96 hrs by MTT assay; settings: UACC-257, 96 h; method in brief: as §2
A498 [17] = assay: Growth inhibition of human A498 cells at 1 uM after 96 hrs by MTT assay; parameters: scale not given: the % may be the effect or the level left
SF-295 [18] = assay: Growth inhibition of human SF295 cells at 1 nM after 96 hrs by MTT assay; parameters: scale not given: the % may be the effect or the level left
TK-10 = assay: Growth inhibition of human TK10 cells at 1 nM after 96 hrs by MTT assay; parameters: scale not given: the % may be the effect or the level left
PC-3 = assay: Growth inhibition of human PC3 cells at 10 nM after 96 hrs by MTT assay; parameters: scale not given: the % may be the effect or the level left
SK-MEL-5 = assay: Growth inhibition of human SK-MEL-5 cells at 10 uM after 96 hrs by MTT assay; parameters: scale not given: the % may be the effect or the level left
OVCAR-4 = assay: Growth inhibition of human OVCAR4 cells at 1 nM after 96 hrs by MTT assay; parameters: scale not given: the % may be the effect or the level left
IGROV-1 [19] = assay: Growth inhibition of human IGROV1 cells at 1 nM after 96 hrs by MTT assay; parameters: scale not given: the % may be the effect or the level left
[20] = read-out: LC50 (the source's name)
[21] = read-out: Log10GI50 (converted)
[22] = read-out: Log10LC50 (converted)

C=C(C)[C@H]1CC=C(C)C2=CO[C@@H](c3ccccc3F)[C@@H]21
Activity (NCI-H226): 96% | GI50 (MDA-MB-231; read-out: GI50): 6.73 µM | CC50 (MDA-MB-231; [20]): 55.9 µM | GI50 (MDA-MB-231; [21]): 6.76 µM | CC50 (MDA-MB-231; [22]): 56.2 µM | TGI (MDA-MB-231; read-out: Log10TGI (converted)): 22.4 µM | TGI (MDA-MB-231; read-out: TGI): 22.3 µM | Activity (OVCAR-5): 84% | GI50 (NCI-H23; read-out: GI50): 4.88 µM | CC50 (NCI-H23; [20]): 51.4 µM | GI50 (NCI-H23; [21]): 4.9 µM | CC50 (NCI-H23; [22]): 51.3 µM | TGI (NCI-H23; read-out: Log10TGI (converted)): 19.5 µM | TGI (NCI-H23; read-out: TGI): 19.4 µM | Activity [1]: 67% | Activity (HL-60(TB) [2]): 104% | Activity (K562 [3]): 67.84% | GI50 (HT-29; read-out: GI50): 3.41 µM | LC50 (50% lethal concentration) (HT-29; read-out: LC50): 43.2 µM | GI50 (HT-29; [21]): 3.39 µM | LC50 (50% lethal concentration) (HT-29; [22]): 43.7 µM | TGI (HT-29; read-out: Log10TGI (converted)): 15.5 µM | TGI (HT-29; read-out: TGI): 15.6 µM | Activity [4]: 78% | GI50 (NCI-H460 [5]; read-out: GI50): 4.24 µM | CC50 (NCI-H460 [5]; [20]): 43.4 µM | GI50 (NCI-H460 [5]; [21]): 4.27 µM | CC50 (NCI-H460 [5]; [22]): 43.7 µM | TGI (NCI-H460 [5]; read-out: Log10TGI (converted)): 17.4 µM | TGI (NCI-H460 [5]; read-out: TGI): 17.5 µM | Activity [6]: 83% | Activity (SW-620): 23% | Activity (M14): 102.54% | GI50 (K562 [7]; read-out: GI50): 2.04 µM | CC50 (K562 [7]; [20]): 49.3 µM | GI50 (K562 [7]; [21]): 2.04 µM | CC50 (K562 [7]; [22]): 49 µM | TGI (K562 [7]; read-out: Log10TGI (converted)): 13.2 µM | TGI (K562 [7]; read-out: TGI): 13.2 µM | Activity (IGROV-1 [8]): 85% | Activity (HL-60(TB) [9]): 44.43% | GI50 (A498 [10]; read-out: GI50): 2.34 µM | CC50 (A498 [10]; [20]): 26.5 µM | GI50 (A498 [10]; [21]): 2.34 µM | CC50 (A498 [10]; [22]): 26.3 µM | TGI (A498 [10]; read-out: Log10TGI (converted)): 7.08 µM | TGI (A498 [10]; read-out: TGI): 7.07 µM | GI50 (SF-295 [11]; read-out: GI50): 4.49 µM | CC50 (SF-295 [11]; [20]): 45.7 µM | GI50 (SF-295 [11]; [21]): 4.47 µM | CC50 (SF-295 [11]; [22]): 45.7 µM | TGI (SF-295 [11]; read-out: Log10TGI (converted)): 17.4 µM | TGI (SF-295 [11]; read-out: TGI): 17.6 µM | Activity (COLO 205): 101% | Activity (EKVX [12]): 98% | Activity (HL-60(TB) [13]): 104% | Activity (786-0): 48% | Activity (BT-549): 84% | Activity (NCI-H460 [14]): 92.68% | Activity (KM12): 93% | Activity (LOX IMVI): 97% | Activity (T47D): 98% | Activity (SNB-19): 54% | Activity (Malme-3M): 88% | Activity (EKVX [15]): 93% | Activity (NCI-H460 [16]): 97% | GI50 (UACC-257; read-out: GI50): 6.71 µM | CC50 (UACC-257; [20]): 50.9 µM | GI50 (UACC-257; [21]): 6.76 µM | CC50 (UACC-257; [22]): 51.3 µM | TGI (UACC-257; read-out: Log10TGI (converted)): 21.4 µM | TGI (UACC-257; read-out: TGI): 21.3 µM | Activity (A498 [17]): -16% | Activity (SF-295 [18]): 96% | Activity (TK-10): 84% | Activity (PC-3): 89% | Activity (SK-MEL-5): 84.67% | Activity (OVCAR-4): 91% | Activity (IGROV-1 [19]): 91%
